Compounds with a hit are over-represented: about 0.38% of the library has one in this group of screens.
GSK3beta inhib: blocks human GSK3beta kinase activity. P49841. GST-GSK3beta kinase, ADP-Glo luminescence, 60 min; active compounds read low. activity score (negative = inhibition), % at 10 µM. hit rate 0.038% among 300,000. AID 2097;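 active means more than half of replicate wells score below -50%, meaning over 50% inhibition versus plate controls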
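test system = GST-tagged human GSK3beta kinase, cell-free | reagent = 25 µM ATP with peptide substrate | dosing = one dose of 10 µM per compound | schedule = 60 min reaction, RT | detection = luminescent ADP-Glo measurement of ADP formed | control set = DMSO neutral wells and GW8510 at 20 µM as positive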
A1 inh: inhibitors of the anti-apoptotic protein A1, read as caspase activation; caspase activation, % (no concentration beside the values); hit rate 0.066% among 330,000; MEF A1-2A-BIM cells, Caspase-Glo 3/7 luminescence, 3 h; percent of clofoctol response, vehicle zero;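 active means over half of replicate activation scores above 10%, or exactly half above 10 with the replicate mean above 10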
STK33 inh: blocks human STK33 kinase activity | Q9BYT3 | purified STK33, MBP phosphorylation, ADP-Glo luminescence | inhibition, % at 10 µM | hit rate 0.073% among 320,000;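 active means inhibition at or above 25%, using the most active replicate where run in duplicate; inactive means inhibition below 25%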
proCasp3 act: activates human procaspase-3; recombinant procaspase-3 D3A, Ac-DEVD-pNA absorbance 405 nm; activation, % at 8.5 µM; hit rate 0.11% among 330,000; AID 463141;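 active means activation above the mean of all tested compounds plus 3 SD, cut at about 21% in these data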
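assay system = Procaspase-3 D3A mutant | signal = absorbance at 405 nm, 0 and 120 min | times = 1 h preincubation plus 2 h reaction at 25 °C | repeats = single replicate | read-out = % activation between DMSO and enzyme-spiked controls | medium = Zinc-free HEPES saline buffer with Triton X-100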
GSK3A inh: inhibitors of human GSK-3 alpha kinase. ADP-Glo luminescence, 60 min. hit rate 0.1% among 320,000. inhibition, % at 10 µM. AID 2650. P49840;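 active means more than half of replicates show inhibition above 20%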;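 further: GST-tagged GSK-3 alpha with peptide substrate and 25 µM ATP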
procasp7 counter: counter-screen: procaspase-7 (human) activation. AID 463210. activation, % at 8.5 µM. hit rate 0.093% among 330,000. recombinant procaspase-7, Ac-DEVD-pNA absorbance 405 nm; D23A/D198A/D206A triple mutant, cannot self-cleave; scale: DMSO 0, 5 µM enzyme 100. P55210;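 active means percent activation above the screen-wide mean plus 3 SD, cut at about 25% in these data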
Target sequence (P55210 whole entry D23A/D198A/D206A): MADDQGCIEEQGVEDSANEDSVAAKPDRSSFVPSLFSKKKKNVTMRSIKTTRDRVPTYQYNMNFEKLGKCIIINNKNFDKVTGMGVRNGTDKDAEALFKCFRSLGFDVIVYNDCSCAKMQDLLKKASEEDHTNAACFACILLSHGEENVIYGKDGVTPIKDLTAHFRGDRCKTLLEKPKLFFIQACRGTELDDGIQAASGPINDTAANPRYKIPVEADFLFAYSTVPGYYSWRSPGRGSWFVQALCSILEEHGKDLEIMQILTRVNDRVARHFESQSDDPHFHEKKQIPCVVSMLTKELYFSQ
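System: Uncleavable procaspase-7 mutant enzyme; Amount: 2 µM procaspase-7 mutant as dispensed; Schedule: 1 h compound preincubation, 2 h substrate cleavage, 25 °C; Measured by: 405 nm absorbance of p-nitroaniline; Evaluation: percent activation from buffer-corrected 0–120 min absorbance change; Control set: low DMSO alone, high DMSO plus 5 µM PC-7.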
proCasp7 act trip: counter-screen for procaspase-3 activators: activators of human procaspase-7. activation, % at 8.5 µM. recombinant procaspase-7, Ac-DEVD-pNA absorbance; asp23/198/206-to-Ala mutant, cannot self-cleave. shares compounds with proCasp3 act. 210 tested, under 10 active;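 active means mean activation above a set limit taken from an earlier procaspase-7 screen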
procasp3 conf: procaspase-3 (human) activation, confirmed. recombinant PC-3 D3A, Ac-DEVD-pNA absorbance 405 nm; 100% is higher-enzyme control. AID 488954. activation, % at 8.5 µM. shares compounds with proCasp3 act. hit rate 10% among 210;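 active means mean activation above a set limit carried over from the earlier primary screen, cut at about 22% in these data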
Each line names hits and unclear results; the compound was inactive in the other large screens (follow-up assays come after a bar, where shown).

CCn1c(NCc2cccc(OC)c2OC)nc2ccccc21	proCasp3 act 22 | proCasp7 act trip inactive | procasp3 conf inactive
COc1ccc(C2CC(c3ccc(Cl)cc3)=NN2c2ccc(S(N)(=O)=O)cc2)cc1 (centres undefined)	proCasp3 act 33 (no result: GSK3beta inhib, A1 inh, STK33 inh, GSK3A inh) | proCasp7 act trip inactive | procasp3 conf inactive
CC(Sc1nncs1)C(=O)Nc1ccc2c(c1)OCCO2 (centres undefined)	proCasp3 act 22 | proCasp7 act trip inactive | procasp3 conf inactive
O=C(CNC(=O)c1ccccc1)NC1(C(=O)NC2CCCCC2)CCCCC1	none
Cc1c(CCC(=O)O)c(=O)oc2cc(O)ccc12	proCasp3 act 24 | proCasp7 act trip inactive | procasp3 conf inactive
Cc1cc(C)c2c(N)c(C(=O)N/N=C/c3cccnc3)sc2n1	none
CC(=O)N1CCc2ccc(NC(=O)c3c(-c4c(Cl)cccc4Cl)noc3C)cc21	none
COc1ccc(OC)c(/C=C/C(=O)OCC(=O)Nc2cccc(Oc3ccccc3)c2)c1	proCasp3 act 22.9 | proCasp7 act trip inactive | procasp3 conf inactive
CCOC(=O)CNC(=O)N1CCCC(C(=O)c2ccccc2SC)C1 (centres undefined)	none
COc1ccc(Cc2c(O)nc(SCC(=O)N3CCCCCC3)[nH]c2=O)cc1	none
Cc1ccc(NC(=O)CN2CCC(C(=O)c3ccc(F)cc3)CC2)cc1	proCasp3 act 38 | proCasp7 act trip inactive | procasp3 conf inactive
COc1ccccc1NC(=O)C/C(N)=N/O	none
COc1ccc(OC)c(N(C(=O)c2snc(C(N)=O)c2N)C(C(=O)NCc2ccccc2)c2ccc(O)cc2)c1 (centres undefined)	none
Cc1ccc(-n2c(SCC(=O)N3Cc4ccccc4CC3C(=O)O)nnc2-c2cccnc2)c(C)c1 (centres undefined)	none
CC(=O)Oc1cccc2c1C(=O)c1c(OC(C)=O)cc(C(=O)O)cc1C2=O	proCasp3 act 26.1 | proCasp7 act trip inactive | procasp3 conf 31.9
COc1ccc2oc(=O)c(-c3ccccc3C(=O)N3CCOCC3)cc2c1	none
O=C(CSc1ccccn1)Nc1ccc2[nH]c(=O)[nH]c2c1	none (no result: GSK3beta inhib)
CC(C)C(OC(=O)CN1C(=O)COc2ccccc21)C(=O)NC1CCCCC1 (centres undefined)	none
COc1ccc2cc(C)c3nnc(SCC(=O)Nc4nc(-c5ccc(F)cc5)cs4)n3c2c1	A1 inh 16
O=S(=O)(NC1CCCCC1)c1ccc(S(=O)(=O)N2CCN3CCCC3C2)cc1 (centres undefined)	proCasp3 act 37.2 | proCasp7 act trip inactive | procasp3 conf inactive
Oc1c(Br)cc(Br)cc1/C=N/NC(=S)N[C@H]1CC2C=CC1C2 (some centres undefined)	proCasp3 act 23.1 | proCasp7 act trip inactive | procasp3 conf 30.5
O=C(CC1SCCNC1=O)Nc1cccc(C(F)(F)F)c1 (centres undefined)	proCasp3 act 67 | proCasp7 act trip inactive | procasp3 conf inactive
COC(=O)c1cc(C(=O)OC)cc(-n2c(C)cc(C(=O)COC(=O)CNS(=O)(=O)c3ccc(C)cc3)c2C)c1	none
COc1cc(/C=N/NC(=O)C(=O)/C=C2\NC3(CCCC3)Cc3ccccc32)ccc1O	none
Cc1ccc(C)c(N(CC(=O)Nc2ccc(-c3nc4ccc(C)cc4s3)cc2)S(C)(=O)=O)c1	proCasp3 act 24.1 | proCasp7 act trip inactive | procasp3 conf 23.3
CCc1nnc(NC(=O)CSc2nnc3c(C)cc4c(C)ccc(C)c4n23)s1	proCasp3 act 22 | proCasp7 act trip inactive | procasp3 conf inactive
CCOc1cccc(-c2c(C(=O)N/N=C/c3ccc(C)s3)nnn2-c2nonc2N)c1	none
O=c1[nH]c2ccccc2nc1-c1cccs1	proCasp3 act 34 | proCasp7 act trip inactive | procasp3 conf inactive

Screening data: PubChem BioAssay, several laboratories
